According to ChEMBL document CHEMBL1123502, “Synthesis of [[(naphthalenylmethoxy)- and [[(quinolinylmethoxy)phenyl]amino]oxoalkanoic acid esters. A novel series of leukotriene D4 antagonists and 5-lipoxygenase inhibitors” (J Med Chem, 1986):

Experiments:
[1] = target: T1, Polyunsaturated fatty acid 5-lipoxygenase (Rattus norvegicus, UniProt P12527); test: Inhibition of rat polymorphonuclear leukocyte (PMN) 5-Lipoxygenase in vitro
T1 sequence (P12527 whole entry): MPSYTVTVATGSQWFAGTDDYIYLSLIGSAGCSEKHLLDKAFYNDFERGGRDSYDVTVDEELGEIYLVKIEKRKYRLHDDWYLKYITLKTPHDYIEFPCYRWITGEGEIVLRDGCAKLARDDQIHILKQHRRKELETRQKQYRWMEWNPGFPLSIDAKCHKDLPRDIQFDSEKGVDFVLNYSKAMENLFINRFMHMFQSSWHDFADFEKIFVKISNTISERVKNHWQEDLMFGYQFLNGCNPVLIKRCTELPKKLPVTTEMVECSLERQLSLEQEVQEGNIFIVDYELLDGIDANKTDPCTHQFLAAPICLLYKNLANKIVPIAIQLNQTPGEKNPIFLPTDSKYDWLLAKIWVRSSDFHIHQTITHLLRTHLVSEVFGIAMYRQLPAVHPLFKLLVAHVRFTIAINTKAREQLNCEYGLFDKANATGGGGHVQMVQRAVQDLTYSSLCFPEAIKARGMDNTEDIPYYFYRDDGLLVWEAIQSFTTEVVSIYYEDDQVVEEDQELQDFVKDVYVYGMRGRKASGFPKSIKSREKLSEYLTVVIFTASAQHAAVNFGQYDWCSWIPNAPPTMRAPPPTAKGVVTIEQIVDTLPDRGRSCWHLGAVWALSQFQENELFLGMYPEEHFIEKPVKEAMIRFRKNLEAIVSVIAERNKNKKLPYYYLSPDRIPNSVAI
In short: (§1)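 Peritoneal PMNs came from female Wistar rats 24 h after ip 6% glycogen. Cells at 2×10^7/mL in HBSS with Ca2+/Mg2+ and 10 mM L-cysteine were preincubated with drug or vehicle for 10 min at 37 °C. The reaction was stopped with ice-cold water and acidified to pH 3.5, and LO and CO products were ether-extracted. IC50 per metabolite came from nonlinear regression.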

Cavia porcellus [2] = test: Compound was evaluated in vivo for the percent inhibition of Ovalbumin-induced (OA) bronchospasm in guinea pig at dose of 50 mg/kg id; type: functional; settings: route intraduodenal
In short: (§2)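 Male Hartley guinea pigs (350-600 g) were sensitized with ovalbumin (5 mg ip plus 5 mg sc) and used 3-5 weeks later. They were anesthetized with pentobarbital, ventilated, and given indomethacin (10 mg/kg iv, 9 min before challenge) and chlorpheniramine (1.0 mg/kg iv, 1 min later). Drug was given id (or as noted) 10 min before 1% aerosolized ovalbumin; controls received saline. Overflow volume at 1, 3 and 5 min was taken as % of maximal bronchoconstriction and converted to % inhibition.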

[3] = target: Cyclooxygenase (Rattus norvegicus) (UniProt P35355+Q63921); test: In vitro inhibition of rat polymorphonuclear leukocyte (PMN) Prostaglandin G/H synthase at 100 uM
Cyclooxygenase = target: T2, Cyclooxygenase (Rattus norvegicus, UniProt P35355+Q63921); test: In vitro inhibition of rat polymorphonuclear leukocyte (PMN) Prostaglandin G/H synthase; type: protein assay; in short: as §1
T2 sequence (P35355 whole entry): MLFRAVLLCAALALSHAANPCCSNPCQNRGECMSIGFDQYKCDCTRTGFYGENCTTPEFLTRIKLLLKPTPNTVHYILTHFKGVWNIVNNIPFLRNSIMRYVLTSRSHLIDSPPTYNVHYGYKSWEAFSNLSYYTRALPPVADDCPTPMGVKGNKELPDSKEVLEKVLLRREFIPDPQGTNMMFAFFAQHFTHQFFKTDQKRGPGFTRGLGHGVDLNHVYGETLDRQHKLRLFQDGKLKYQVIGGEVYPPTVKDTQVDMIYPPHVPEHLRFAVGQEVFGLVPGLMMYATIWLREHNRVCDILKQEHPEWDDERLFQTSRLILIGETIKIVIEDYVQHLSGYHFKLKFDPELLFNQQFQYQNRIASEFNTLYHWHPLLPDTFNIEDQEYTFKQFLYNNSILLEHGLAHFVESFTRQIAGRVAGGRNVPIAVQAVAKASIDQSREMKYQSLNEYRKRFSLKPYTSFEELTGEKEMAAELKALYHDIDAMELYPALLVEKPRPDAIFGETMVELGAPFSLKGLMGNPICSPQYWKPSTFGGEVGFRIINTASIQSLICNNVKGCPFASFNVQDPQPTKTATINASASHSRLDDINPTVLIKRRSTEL
T2 sequence (Q63921 whole entry): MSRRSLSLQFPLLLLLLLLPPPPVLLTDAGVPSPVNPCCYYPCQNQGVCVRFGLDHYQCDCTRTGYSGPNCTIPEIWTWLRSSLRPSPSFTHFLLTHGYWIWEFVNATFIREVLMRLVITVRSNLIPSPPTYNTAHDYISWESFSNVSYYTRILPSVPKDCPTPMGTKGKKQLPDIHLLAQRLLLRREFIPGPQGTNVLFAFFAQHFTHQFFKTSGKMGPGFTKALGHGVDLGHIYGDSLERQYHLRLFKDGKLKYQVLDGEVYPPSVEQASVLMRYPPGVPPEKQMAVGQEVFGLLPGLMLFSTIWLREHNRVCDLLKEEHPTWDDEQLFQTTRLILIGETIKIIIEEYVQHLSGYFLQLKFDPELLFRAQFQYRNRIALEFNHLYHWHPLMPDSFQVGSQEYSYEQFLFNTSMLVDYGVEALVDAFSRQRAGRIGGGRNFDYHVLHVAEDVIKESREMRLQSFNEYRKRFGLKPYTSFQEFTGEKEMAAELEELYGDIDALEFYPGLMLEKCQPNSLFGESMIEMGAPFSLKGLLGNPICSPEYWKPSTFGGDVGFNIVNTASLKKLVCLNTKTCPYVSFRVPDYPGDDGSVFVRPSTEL

[4] = In vivo inhibition of LTD4-induced bronchospasm in guinea pig at dose of 50 mg/kg; settings: Cavia porcellus
[5] = target: T3, Polyunsaturated fatty acid 5-lipoxygenase (Rattus norvegicus) (UniProt P12527); test: In vitro inhibition of rat polymorphonuclear leukocyte (PMN) 5-Lipoxygenase at 100 uM
T3 sequence (whole entry): T1 sequence (P12527 whole entry)

Cavia porcellus [6] = test: Compound was evaluated in vivo for the percent inhibition of Ovalbumin-induced (OA) bronchospasm in guinea pig at dose of 100 mg/kg id; type: functional; settings: route intraduodenal; in short: as §2
Cavia porcellus [7] = test: Compound was evaluated in vivo for the percent inhibition of Ovalbumin-induced (OA) bronchospasm in guinea pig at dose of 10 mg/kg iv; type: functional; in short: as §2
Cavia porcellus [8] = test: Compound was evaluated in vivo for the percent inhibition of LTD4-induced bronchospasm in guinea pig at dose of 10 mg/kg iv; type: functional
In short: (§3)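 Male guinea pigs (350-600 g) were anesthetized with pentobarbital sodium (50 mg/kg ip), cannulated and artificially ventilated, and spontaneous respiration arrested with pentobarbital (15 mg/kg iv). Indomethacin (10 mg/kg iv) was given 9 min before challenge. Drug was given id (or as noted) 10 min before iv LTD4 (0.3-1 μg/kg); controls received saline. Overflow volume at 1, 3 and 5 min was taken as % of maximal bronchoconstriction and converted to % inhibition versus control.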

Cavia porcellus [9] = test: Compound was evaluated in vivo for the percent inhibition of LTD4-induced bronchospasm in guinea pig at dose of 50 mg/kg id; type: functional; settings: route intraduodenal; in short: as §3
Cavia porcellus [10] = organism: Cavia porcellus; test: Compound was evaluated for its effect on LTD4-induced contraction of guinea pig trachea; type: functional
In short: (§4)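 Isolated guinea pig tracheal spiral strips were contracted with LTC4 or LTD4, with antagonist at 3×10^-6 M versus untreated control. Responses are expressed as percentage of the tissue's maximal response to carbachol (1 mM). Potency is given as -log of the agonist concentration (M) giving a half-maximal response. pKB = -log([B]/(dose ratio - 1)), where dose ratio = treated ED50 ÷ control ED50. Control vs treated compared by unpaired Student's t test.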

Cavia porcellus [11] = organism: Cavia porcellus; test: Compound was evaluated for its effect on LTC4-induced contraction of guinea pig trachea; percentage of maximal response of tissue to carbachol; type: functional; in short: as §4
Cavia porcellus [12] = organism: Cavia porcellus; test: Compound was evaluated for its effect on LTD4-induced contraction of guinea pig trachea; percentage of maximal response of tissue to carbachol; type: functional; in short: as §4
Cavia porcellus [13] = organism: Cavia porcellus; test: Compound was evaluated for its effect on LTC4-induced contraction of guinea pig trachea; type: functional; in short: as §4

| IC50 [1] | inhibition [3] | inhibition [4] | SMILES | also measured |
| --- | --- | --- | --- | --- |
| 19 µM | < 50% | – | CCOC(=O)CC(=O)Nc1cccc(OCc2ccc3ccccc3n2)c1 | inhibition in vivo at 50 mg/kg (Cavia porcellus [2]): 67% |
| 0.6 µM | – | – | COC(=O)CCC(=O)N(O)c1cccc(OCc2ccc3ccccc3c2)c1 | inhibition in vivo at 50 mg/kg (Cavia porcellus [2]): 18%; IC50 (Cyclooxygenase): 7.4 µM |
| – | < 50% | -6% | COC(=O)CCC(=O)Nc1cccc(OCc2ccc3ccccc3n2)c1C#N | inhibition [5]: < 50% |
| 60.5 µM | – | -6% | COC(=O)CCNC(=O)c1cccc(COc2ccc3ccccc3c2)c1 | – |
| 6.9 µM | < 50% | -1% | COC(=O)C(=O)Nc1cccc(OCc2ccc3ccccc3c2)c1 | – |
| – | – | -6% | COC(=O)CCC(=O)Nc1ccccc1OCc1ccc2ccccc2n1 | inhibition in vivo at 100 mg/kg (Cavia porcellus [6]): 9%; inhibition [5]: < 50% |
| 35.2 µM | – | -3% | COC(=O)CCNC(=O)c1cccc(OCc2ccc3ccccc3n2)c1 | – |
| 14 µM | < 50% | 48% | COC(=O)CCC(=O)N(C)c1cccc(OCc2ccc3ccccc3n2)c1 | inhibition in vivo at 50 mg/kg (Cavia porcellus [2]): 2% |
| 5.3 µM | < 50% | -2% | COC(=O)C(=O)Nc1cccc(OCc2ccc3ccccc3n2)c1 | – |
| 29.5 µM | < 50% | – | COC(=O)CCNC(=O)c1cccc(OCc2ccc3ccccc3c2)c1 | – |
| – | – | 12% | COC(=O)CCC(=O)Nc1ccc(OCc2ccc3ccccc3c2)cc1 | inhibition [5]: < 50% |
| – | < 50% | – | CCCCCC(O)c1cccc(OCc2ccc3ccccc3n2)c1 (stereo not given) | – |
| 2.6 µM | < 50% | -7% | COC(=O)CCC(=O)Nc1ccc(OCc2ccc3ccccc3n2)cc1 | – |
| 1.91 µM | < 50% | – | COC(=O)CCC(=O)Nc1cccc(COc2ccc3ccccc3c2)c1 | – |
| 9.5 µM | < 50% | – | COC(=O)CC(=O)Nc1cccc(OCc2ccc3ccccc3c2)c1 | – |
| 3.2 µM | < 50% | – | COC(=O)CCC(=O)Nc1cccc(OCc2ccc3ccccc3c2)c1 | inhibition in vivo at 10 mg/kg (Cavia porcellus [7]): 10%; inhibition in vivo at 10 mg/kg (Cavia porcellus [8]): 54% |
| 0.86 µM | – | 5% | COC(=O)CCC(=O)N(O)c1cccc(COc2ccc3ccccc3c2)c1 | IC50 (Cyclooxygenase): 6.1 µM |
| 15.5 µM | < 50% | – | COC(=O)CCC(=O)Nc1cccc(OCc2ccc3ccccc3n2)c1C | – |

| IC50 [1] | inhibition [3] | inhibition [4] | SMILES | also measured |
| --- | --- | --- | --- | --- |
| – | – | – | N#CCCNC(=O)c1cccc(OCc2ccc3ccccc3c2)c1 | inhibition [5]: < 50% |
| – | < 50% | -6.1% | COC(=O)CCC(=O)Nc1cccc(OCc2ccc3ccc(C)cc3n2)c1 | inhibition [5]: < 50% |
| – | – | 10% | O=C(O)CCNC(=O)c1cccc(OCc2ccc3ccccc3c2)c1 | inhibition [5]: < 50% |
| – | – | 66% | O=C(O)CCC(=O)Nc1cccc(OCc2ccc3ccccc3n2)c1 | inhibition in vivo at 50 mg/kg (Cavia porcellus [2]): -20%; inhibition [5]: < 50% |
| 24.6 µM | < 50% | – | COC(=O)CC(=O)Nc1cccc(OCc2ccc3ccccc3n2)c1 | inhibition in vivo at 50 mg/kg (Cavia porcellus [2]): 57% |
| 15.7 µM | – | – | O=C(O)CCC(=O)N(O)c1cccc(OCc2ccc3ccccc3c2)c1 | inhibition in vivo at 50 mg/kg (Cavia porcellus [2]): -35% |
| 86.2 µM | < 50% | – | COC(=O)CCC(=O)Nc1ccccc1OCc1ccc2ccccc2c1 | – |
| – | – | – | COC(=O)CCC(=O)Nc1ccc(NC(=O)CCC(=O)OC)c(OCc2ccc3ccccc3n2)c1 | inhibition in vivo at 50 mg/kg (Cavia porcellus [9]): 18%; inhibition [5]: < 50% |
| 7.6 µM | < 50% | 23% | COC(=O)CCC(=O)Nc1cc(OCc2ccc3ccccc3n2)ccc1C | – |
| – | – | 2% | O=C(O)CCNC(=O)c1cccc(COc2ccc3ccccc3c2)c1 | inhibition [5]: < 50% |
| 10.4 µM | – | – | COC(=O)CCCC(=O)Nc1cccc(OCc2ccc3ccccc3n2)c1 | – |
| 28 µM | < 50% | 86% | COC(=O)CCC(=O)Nc1cccc(OCc2ccc3ccccc3n2)c1 | inhibition in vivo at 50 mg/kg (Cavia porcellus [2]): 43% |
| – | – | – | COC(=O)CCC(=O)Nc1cccc(OCc2cccc3cccnc23)c1 | inhibition [5]: < 50% |
| 12.6 µM | – | 5% | COC(=O)CCCC(=O)Nc1cccc(OCc2ccc3ccccc3c2)c1 | – |
| 1.4 µM | – | 97% | COC(=O)CCC(=O)N(O)c1cccc(OCc2ccc3ccccc3n2)c1 | -Log ED50 (Cavia porcellus [10]): 7.79; pKB (Cavia porcellus [10]): 5.33; Max contractility (Cavia porcellus [11]): 77%; Max contractility (Cavia porcellus [12]): 63%; inhibition in vivo at 50 mg/kg (Cavia porcellus [2]): 76%; IC50 (Cyclooxygenase): 40 µM; -Log ED50 (Cavia porcellus [13]): 7.5; pKB (Cavia porcellus [13]): 5.35 |
| 26 µM | – | 29% | COC(=O)CCC(=O)Nc1cccc(Oc2ccc3ccccc3n2)c1 | inhibition in vivo at 50 mg/kg (Cavia porcellus [2]): -55% |
| 12.6 µM | < 50% | 95% | CCOC(=O)CCC(=O)Nc1cccc(OCc2ccc3ccccc3n2)c1 | inhibition in vivo at 50 mg/kg (Cavia porcellus [2]): 6% |
